This passage reports Activity, IC50 and inhibition results from ChEMBL document CHEMBL1155371, “Small molecule inhibitors of the neuropilin-1 vascular endothelial growth factor A (VEGF-A) interaction” (J Med Chem, 2010).

The structures appear in SMILES notation. Calls of active or inactive are those of the source. The rule behind the calls is not given here. Where a SMILES comes first, the peptide text is derived from it.

The target in experiment [1] is T1, Neuropilin-1 (Homo sapiens, UniProt O14786). In words: Displacement of [125I]VEGF-A from human NRP1 expressed in pig aortic endothelial cells at 100 uM. It is filed as cell-based. The following applies: Endothelial cell. An outline of the steps: (§1)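 PAE cells stably expressing NRP1 (Ham's F12, 10% FBS, hygromycin B) grown to confluence. Compounds at 0.1−100 μM (single-point inhibition read at 100 μM) were added, then 0.1 nM 125I-VEGF-A165. Nonspecific binding was taken with 100-fold excess unlabeled VEGF. IC50 came from competition curves; three independent experiments, triplicate per concentration, mean ± SEM.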
Background: Loss of bound radioactivity is the signal in a displacement assay; it reports binding, not function.

The next experiment deals with A549. Description: Cytotoxicity against human A549 cells after 48 hrs by XTT method. It is filed as functional, cell-based. In short, it runs like this: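 A549 lung carcinoma cells seeded at 4 × 10^3 per well in serum-free medium, with compound added. After 44 h incubation, XTT labeling reagent was added and cells were incubated a further 4 h, giving 48 h total. Formazan read at 490 nm against a 595 nm reference. Three independent experiments, each in triplicate, reported as mean ± SEM.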
(Formazan colour is commonly taken as a measure of viable cells.)

In experiment [2] the target is T1, Neuropilin-1. Description: Displacement of [125I]VEGF-A from human NRP1 expressed in pig aortic endothelial cells. It is filed as cell-based, Endothelial cell. An outline of the steps: as §1
The target in experiment [3] is T1, Neuropilin-1. In words: Displacement of […] from NRP1 b1 domain by cell-free assay.
In experiment [4] the target is T1, Neuropilin-1. Description: Displacement of [125I]VEGF-A from human NRP1 expressed in human A549 cells. The class given is cell-based.
For experiment [5], the target named is T1, Neuropilin-1. Description: Displacement of […] from human NRP1 expressed in human DU145 cells. It is filed as cell-based, DU-145.
The target in experiment [6] is T1, Neuropilin-1. In words: Displacement of biotinylated-[…] from human NRP1 expressed in HUVEC. It is filed as cell-based.
Experiment [7] has as its target Vascular endothelial growth factor receptor 1 (Homo sapiens) (UniProt P17948). In words: Displacement of biotinylated-[…] from human VEGFR1 expressed in human DU145 cells. The class given is cell-based. The following applies: DU-145.
For experiment [8], the target named is Vascular endothelial growth factor receptor 2 (Homo sapiens) (UniProt P35968). In words: Displacement of biotinylated-[…] from human VEGFR2 expressed in human DU145 cells. It is filed as cell-based. The following applies: DU-145.
The target of experiment [9] is Vascular endothelial growth factor receptor 1 (Homo sapiens) (UniProt P17948). In words: Displacement of biotinylated-[…] from human VEGFR1 expressed in human A549 cells. The class given is cell-based.
The target of experiment [10] is Vascular endothelial growth factor receptor 2 (Homo sapiens) (UniProt P35968). Description: Displacement of biotinylated-[…] from human VEGFR2 expressed in human A549 cells. It is filed as cell-based.
For experiment [11] the target is unchanged. In words: Inhibition of VEGF-A-induced VEGFR2 phosphorylation in HUVEC by ELISA. It is filed as cell-based. In short, it runs like this:
(§2)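 Confluent HUVECs were pretreated 30 min with compound or DMSO vehicle, then stimulated with or without 25 ng/mL VEGF-A165 for 5 min at 37 °C. Tyr1175-phosphorylated and total VEGFR2 in lysates were measured by sandwich ELISA kits. Three independent experiments in duplicate, mean ± SEM.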
(In general: ELISA stands for enzyme-linked immunosorbent assay.)

The target is the same in experiment [12]. In words: Inhibition of VEGF-A-induced VEGFR2 phosphorylation in HUVEC at 100 uM by ELISA. It is filed as cell-based. In short, it runs like this:
as §2

In another experiment the test system is HUVEC. In words: Inhibition of VEGF-A-induced chemotaxis in HUVEC assessed as reduction in cell migration. The class given is functional, cell-based. The following applies: Homo sapiens. An outline of the steps: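 HUVECs in EBM/0.1% BSA were pretreated 30 min with compound or DMSO, and 1.5 × 10^5 cells were loaded into collagen I-coated 8 μm-pore transwell inserts. Cells migrated toward 25 ng/mL VEGF or medium control for 4 h at 37 °C. Migrated cells were stained and counted in four fields at ×100. Three experiments in duplicate, mean ± SEM.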

T1 sequence (O14786 whole entry): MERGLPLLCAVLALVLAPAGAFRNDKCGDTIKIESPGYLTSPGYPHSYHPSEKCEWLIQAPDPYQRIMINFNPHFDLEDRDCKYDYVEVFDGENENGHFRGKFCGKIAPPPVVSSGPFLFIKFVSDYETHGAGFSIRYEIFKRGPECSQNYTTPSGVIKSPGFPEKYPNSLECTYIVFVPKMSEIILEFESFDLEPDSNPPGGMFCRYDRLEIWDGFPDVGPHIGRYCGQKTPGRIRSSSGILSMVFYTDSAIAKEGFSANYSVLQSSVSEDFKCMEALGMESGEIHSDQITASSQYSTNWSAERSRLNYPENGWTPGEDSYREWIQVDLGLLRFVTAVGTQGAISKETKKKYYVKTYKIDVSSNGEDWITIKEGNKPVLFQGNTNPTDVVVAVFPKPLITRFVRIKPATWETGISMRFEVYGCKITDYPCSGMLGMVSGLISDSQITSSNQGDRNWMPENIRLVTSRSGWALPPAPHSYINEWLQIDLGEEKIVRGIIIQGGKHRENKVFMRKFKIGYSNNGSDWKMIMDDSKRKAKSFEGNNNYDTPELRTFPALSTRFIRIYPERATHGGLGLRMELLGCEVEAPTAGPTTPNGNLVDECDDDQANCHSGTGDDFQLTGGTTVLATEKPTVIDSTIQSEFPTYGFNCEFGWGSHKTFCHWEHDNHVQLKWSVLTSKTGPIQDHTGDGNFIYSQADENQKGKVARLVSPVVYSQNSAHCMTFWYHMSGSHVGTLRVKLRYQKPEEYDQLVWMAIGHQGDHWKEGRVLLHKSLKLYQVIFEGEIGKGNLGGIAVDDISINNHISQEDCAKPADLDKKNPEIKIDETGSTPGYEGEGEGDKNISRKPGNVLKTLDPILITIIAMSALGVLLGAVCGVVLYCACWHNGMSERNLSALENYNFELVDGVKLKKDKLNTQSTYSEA
Chain of Vascular endothelial growth factor receptor 2 (Homo sapiens) (P35968 whole entry): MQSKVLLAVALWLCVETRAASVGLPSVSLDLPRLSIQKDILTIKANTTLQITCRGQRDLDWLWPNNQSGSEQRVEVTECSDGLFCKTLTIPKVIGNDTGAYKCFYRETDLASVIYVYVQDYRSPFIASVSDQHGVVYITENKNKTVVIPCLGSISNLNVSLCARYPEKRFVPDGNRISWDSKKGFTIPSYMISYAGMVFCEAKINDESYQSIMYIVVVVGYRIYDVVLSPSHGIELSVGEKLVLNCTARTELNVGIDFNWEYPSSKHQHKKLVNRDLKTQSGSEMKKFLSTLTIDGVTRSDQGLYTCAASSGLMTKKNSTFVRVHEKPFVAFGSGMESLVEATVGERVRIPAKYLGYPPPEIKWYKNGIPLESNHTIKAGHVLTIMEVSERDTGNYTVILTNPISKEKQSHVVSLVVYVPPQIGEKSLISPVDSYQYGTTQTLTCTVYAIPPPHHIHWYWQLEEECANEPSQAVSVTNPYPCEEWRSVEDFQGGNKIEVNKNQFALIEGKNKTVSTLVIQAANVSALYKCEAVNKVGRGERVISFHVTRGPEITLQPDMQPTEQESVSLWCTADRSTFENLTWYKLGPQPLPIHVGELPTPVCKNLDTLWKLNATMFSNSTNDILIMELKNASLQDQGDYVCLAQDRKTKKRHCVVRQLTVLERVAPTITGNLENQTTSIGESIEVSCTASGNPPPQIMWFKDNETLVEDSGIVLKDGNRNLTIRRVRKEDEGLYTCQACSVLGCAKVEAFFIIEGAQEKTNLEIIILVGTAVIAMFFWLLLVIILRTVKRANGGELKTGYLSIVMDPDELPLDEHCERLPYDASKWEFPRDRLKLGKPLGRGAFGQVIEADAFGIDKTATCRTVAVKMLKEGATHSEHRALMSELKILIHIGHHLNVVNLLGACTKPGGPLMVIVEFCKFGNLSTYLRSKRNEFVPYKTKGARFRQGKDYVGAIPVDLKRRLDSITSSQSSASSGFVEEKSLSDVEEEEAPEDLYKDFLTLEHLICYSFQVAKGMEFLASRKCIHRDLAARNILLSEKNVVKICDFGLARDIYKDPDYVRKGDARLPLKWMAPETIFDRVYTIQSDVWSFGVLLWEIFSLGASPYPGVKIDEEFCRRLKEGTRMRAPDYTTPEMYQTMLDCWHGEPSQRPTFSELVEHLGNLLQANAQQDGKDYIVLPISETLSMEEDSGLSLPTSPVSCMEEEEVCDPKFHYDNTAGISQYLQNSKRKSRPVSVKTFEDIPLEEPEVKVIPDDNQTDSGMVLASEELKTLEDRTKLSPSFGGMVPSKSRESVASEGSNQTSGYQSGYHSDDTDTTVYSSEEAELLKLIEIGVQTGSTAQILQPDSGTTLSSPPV
Chain of Vascular endothelial growth factor receptor 1 (Homo sapiens) (P17948 whole entry): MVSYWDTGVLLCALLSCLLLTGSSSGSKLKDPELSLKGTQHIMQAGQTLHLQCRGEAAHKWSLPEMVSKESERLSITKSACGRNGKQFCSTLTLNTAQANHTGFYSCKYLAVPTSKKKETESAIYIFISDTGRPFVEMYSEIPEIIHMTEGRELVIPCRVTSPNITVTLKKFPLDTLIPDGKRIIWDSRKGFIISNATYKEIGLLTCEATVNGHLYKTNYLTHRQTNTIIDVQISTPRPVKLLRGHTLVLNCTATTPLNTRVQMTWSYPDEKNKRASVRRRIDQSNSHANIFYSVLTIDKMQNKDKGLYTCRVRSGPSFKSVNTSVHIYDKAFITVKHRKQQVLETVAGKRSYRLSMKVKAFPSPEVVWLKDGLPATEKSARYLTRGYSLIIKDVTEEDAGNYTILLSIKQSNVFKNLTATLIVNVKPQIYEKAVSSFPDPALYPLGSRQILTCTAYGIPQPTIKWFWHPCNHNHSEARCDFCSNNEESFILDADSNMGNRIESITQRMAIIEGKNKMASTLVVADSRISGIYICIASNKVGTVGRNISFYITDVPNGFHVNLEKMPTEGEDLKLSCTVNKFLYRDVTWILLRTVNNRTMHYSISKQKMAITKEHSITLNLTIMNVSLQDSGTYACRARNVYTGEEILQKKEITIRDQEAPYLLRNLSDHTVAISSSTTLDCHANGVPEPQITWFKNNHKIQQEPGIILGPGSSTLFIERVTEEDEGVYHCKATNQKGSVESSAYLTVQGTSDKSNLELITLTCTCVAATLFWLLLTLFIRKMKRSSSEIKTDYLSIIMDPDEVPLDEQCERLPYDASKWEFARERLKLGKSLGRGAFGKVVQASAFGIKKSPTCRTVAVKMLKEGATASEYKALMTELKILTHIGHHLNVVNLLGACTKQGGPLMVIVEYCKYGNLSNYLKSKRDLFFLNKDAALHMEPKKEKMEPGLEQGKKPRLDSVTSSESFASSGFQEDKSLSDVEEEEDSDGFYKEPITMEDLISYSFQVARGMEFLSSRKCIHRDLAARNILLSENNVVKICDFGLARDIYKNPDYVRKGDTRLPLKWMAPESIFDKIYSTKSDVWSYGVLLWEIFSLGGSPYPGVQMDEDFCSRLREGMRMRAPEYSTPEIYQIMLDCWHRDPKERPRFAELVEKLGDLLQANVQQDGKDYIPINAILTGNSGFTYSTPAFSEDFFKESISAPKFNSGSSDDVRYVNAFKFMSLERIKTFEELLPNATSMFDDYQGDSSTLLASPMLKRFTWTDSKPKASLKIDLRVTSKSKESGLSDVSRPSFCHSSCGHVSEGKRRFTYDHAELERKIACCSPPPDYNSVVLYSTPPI

Turning to `N=C(N)NCCC[C@H](NC(=O)c1sccc1NS(=O)(=O)c1ccc([N+](=O)[O-])cc1)C(=O)O` (stereo in doubt; 46) [listing 1 of 2 here], the Activity at Neuropilin-1 [1] was determined as 75%. On the same count and under the same terms, for `N=C(N)NCCC[C@H](NC(=O)c1cccs1)C(=O)O` the value was 28%; for `N=C(N)NCCC[C@H](NC(=O)[C@H](Cc1ccccc1)NC(=O)[C@@H]1CCCN1C(=O)[C@@H](N)CCCCN)C(=O)O` (H-KPFR-OH), 63%; for `N=C(N)NCCC[C@H](NC(=O)c1cccc(-c2cccc(NC(=O)C3CCC(CN)CC3)c2)c1)C(=O)O` (some centres undefined), 49%. For `O=c1[nH]cc(F)c(=O)[nH]1` [FLUOROURACIL], the IC50 (as a rule, the concentration at which inhibition is half-maximal) in the experiment with A549 (A549, 48 h) was 78 µM.

Consider `N=C(N)NCCC[C@H](NC(=O)c1sccc1NS(=O)(=O)c1cccc2nonc12)C(=O)O`, for which, on Neuropilin-1 [1], the Activity came to 87%. This compound also came in with an IC50 at Neuropilin-1 [2] of 17 µM. On the same counts, the results for `N=C(N)NCCC[C@H](NC(=O)c1sccc1NS(=O)(=O)c1ccc(N)cc1)C(=O)O` are 78% and 13 µM. The compound `N=C(N)NCCC[C@H](NC(=O)C1CCN(Cc2cccc(NC(=O)CCCCCN)c2)CC1)C(=O)O` came in with an Activity on Neuropilin-1 [1] of 35%. In the case of `C[C@@H](NC(=O)[C@@H]1CCCN1C(=O)[C@@H](N)CCCCN)C(=O)N[C@@H](CCCNC(=N)N)C(=O)O`, on Neuropilin-1 [1], the Activity turned out to be 36%. Compound `C[C@H](NC(=O)[C@@H]1CCCN1C(=O)[C@@H](N)CCCCN)C(=O)N[C@@H](CCC(N)=O)C(=O)O` (H-KPAQ-OH) had an Activity at Neuropilin-1 [1] of 19%. On Neuropilin-1 [1], `N=C(N)NCCC[C@H](NC(=O)c1ccccc1S(=O)(=O)C1CCNCC1)C(=O)O` had an Activity of 10%. For the compound `C[C@H](NC(=O)[C@@H]1CCCN1C(=O)[C@@H](N)CCCCN)C(=O)N[C@H](CCCNC(=N)N)C(=O)O`, at Neuropilin-1 [1], the Activity was determined as 22%. In the case of `N=C(N)NCCC[C@H](NC(=O)[C@@H]1CCCN1C(=O)[C@@H]1CCCN1C(=O)[C@@H](N)CCCCN)C(=O)O` (H-KPPR-OH), the Activity at Neuropilin-1 [1] was determined as 96%. On Neuropilin-1 [2], this compound came in with an IC50 of 14 µM.

Consider `C/N=C(/NC)NCCC[C@H](NC(=O)c1sccc1NS(=O)(=O)c1ccc([N+](=O)[O-])cc1)C(=O)O`, for which the Activity on Neuropilin-1 [1] is 12%. Still for that read-out and setting: next, `N=C(N)NCCC[C@H](NC(=O)c1sccc1S(=O)(=O)Nc1ccc(N)cc1)C(=O)O`: 0%. In the case of `N=C(N)NCCC[C@H](NC(=O)c1sccc1NS(=O)(=O)c1ccc([N+](=O)[O-])cc1)C(=O)O` (stereo in doubt; 46) [listing 2 of 2 here], the IC50 on Neuropilin-1 [2] (endothelial cell) is 52 µM.

In the case of `Cc1nn(C)c(Cl)c1CNc1cccc(S(=O)(=O)Nc2ccsc2C(=O)N[C@@H](CCCNC(=N)N)C(=O)O)c1`, the Activity on Neuropilin-1 [1] was 88%. Besides, the IC50 at Neuropilin-1 [2] was 6 µM. On the same counts, the results for `CC(=O)Nc1ccc(S(=O)(=O)Nc2ccsc2C(=O)N[C@@H](CCCNC(=N)N)C(=O)O)cc1` are 84% and 18 µM.

In turn, `N=C(NCCC[C@H](NC(=O)c1sccc1NS(=O)(=O)c1ccc([N+](=O)[O-])cc1)C(=O)O)N[N+](=O)[O-]` gave an Activity on Neuropilin-1 [1] of 3%. Same read-out and setting: next, `CN(c1ccsc1C(=O)N[C@@H](CCCNC(=N)N)C(=O)O)S(=O)(=O)c1ccc([N+](=O)[O-])cc1`: 42%; `N=C(N)NCCC[C@H](NC(=O)c1sccc1NS(=O)(=O)c1ccc2nsnc2c1)C(=O)NO`: 59%. On the same count and under the same terms, next, `N=C(N)NCCCC[C@@H](CC(=O)O)NC(=O)c1sccc1NS(=O)(=O)c1ccc2nsnc2c1`: 11%. Regarding `N=C(N)NCCC[C@H](NC(=O)c1sccc1NS(=O)(=O)c1ccccc1N)C(=O)O`, on Neuropilin-1 [1], the Activity is 95%. At Neuropilin-1 [2], this compound came in with an IC50 of 17 µM. The compound `N=C(N)Nc1ccc(C[C@H](NC(=O)c2sccc2NS(=O)(=O)c2ccc(N)cc2)C(=O)O)cc1` had an Activity on Neuropilin-1 [1] of 13%. On Neuropilin-1 [1], `N=C(N)NCCC[C@H](NC(=O)c1ccccc1NS(=O)(=O)c1ccc(N)cc1)C(=O)O` yielded an Activity of 70%. Still for that read-out and setting: next, `N=C(N)NCCC[C@@H](NC(=O)c1sccc1NS(=O)(=O)c1ccc(N)cc1)C(=O)O`: 36%; `C[C@H](NC(=O)[C@@H]1CCCN1C(=O)[C@H](N)CCCCN)C(=O)N[C@@H](CCCNC(=N)N)C(=O)O`: 51%; `N=C(N)NCCCC[C@H](NC(=O)c1sccc1NS(=O)(=O)c1ccc(N)cc1)C(=O)O`: 20%. The compound `C[C@H](NC(=O)[C@@H]1CCCN1C(=O)[C@@H](N)CCCCN)C(=O)N[C@@H](CCCNC(=N)N)C(=O)O` yielded an Activity at Neuropilin-1 [1] of 83%. At Neuropilin-1 [2], the IC50 is 30 µM. On the same counts, the results for `N=C(N)NCCC[C@H](NC(=O)c1sccc1NS(=O)(=O)c1ccc(F)cc1F)C(=O)O` are 79% and 33 µM. As to `COC(=O)[C@H](CCCNC(=N)N)NC(=O)c1sccc1NS(=O)(=O)c1ccc([N+](=O)[O-])cc1`, on Neuropilin-1 [1], the Activity was 21%. Regarding `N=C(N)NC(=O)CC[C@H](NC(=O)c1sccc1NS(=O)(=O)c1ccc([N+](=O)[O-])cc1)C(=O)O`, the Activity on Neuropilin-1 [1] stood at 58%. Consider `N=C(N)NCCC[C@H](NC(=O)C1CCN(Cc2nc(O)nc(NCCCCN)n2)CC1)C(=O)O`, for which the Activity at Neuropilin-1 [1] was determined as 32%. As for `CN(c1ccsc1C(=O)N[C@@H](CCCNC(=N)N)C(=O)O)S(=O)(=O)c1ccc(N)cc1`, the Activity on Neuropilin-1 [1] turned out to be 25%. `N=C(N)NCCC[C@H](NC(=O)c1sccc1NS(=O)(=O)c1ccc([N+](=O)[O-])cc1)C(=O)O` (stereo in doubt; 38) [listing 1 of 2 here] came in with an IC50 on Neuropilin-1 [2] of 52 µM. On to `C[C@H](NC(=O)[C@@H]1CCCN1C(=O)[C@@H](N)CCCCN)C(=O)N[C@@H](CCCCN)C(=O)O` (H-KPAK-OH), for which the Activity on Neuropilin-1 [1] turned out to be 22%. Consider `N=C(N)NCCC[C@H](NC(=O)c1sccc1NS(=O)(=O)c1cccc2nsnc12)C(=O)O`, for which the Activity at Neuropilin-1 [1] was determined as 99%. For the same compound, the IC50 came out at 8 µM on Neuropilin-1 [2]; 3 µM at Neuropilin-1 [3]; 7 µM on Neuropilin-1 [4]; 3 µM at Neuropilin-1 [5]; 23 µM at Neuropilin-1 [6]. For the same compound, the result in experiment [7], in experiment [8], in experiment [9] and in experiment [10] was inactive. Besides, the inhibition (usually the drop in the measured response relative to a control, in per cent) in [11] was “Dose-dependent effect”; in experiment [12], 34%. The inhibition result in the experiment with HUVEC was “Active”. The outcome with A549 was Active.

`N=C(N)NCCC[C@H](NC(=O)c1sccc1NS(=O)(=O)c1ccccc1[N+](=O)[O-])C(=O)O` gave an Activity at Neuropilin-1 [1] of 100%. At Neuropilin-1 [2], this compound had an IC50 of 9 µM. For `N=C(N)NCCC[C@H](NC(=O)c1cccc(-c2cccc(NC(=O)CCCCCN)c2)c1)C(=O)O`, the Activity on Neuropilin-1 [1] worked out at 40%. Regarding `NCCCC[C@H](NC(=O)c1sccc1NS(=O)(=O)c1ccc([N+](=O)[O-])cc1)C(=O)O`, at Neuropilin-1 [1], the Activity amounted to 20%.

In the case of `N=C(N)NCCC[C@H](NC(=O)c1sccc1NS(=O)(=O)c1cccc(N)c1)C(=O)O`, the Activity on Neuropilin-1 [1] worked out at 84%. Also, the IC50 on Neuropilin-1 [2] worked out at 14 µM.

Turning to `Cc1nc(S(=O)(=O)Nc2ccsc2C(=O)N[C@@H](CCCNC(=N)N)C(=O)O)cn1C`, on Neuropilin-1 [1], the Activity came out at 88%. This compound also came in with an IC50 on Neuropilin-1 [2] of 12 µM. At Neuropilin-1 [1], `N=C(N)NCCC[C@@H](CO)NC(=O)c1sccc1NS(=O)(=O)c1ccc2nsnc2c1` displayed an Activity of 21%. On the same count and under the same terms, next, `Cc1oc(-c2ccc(NC(=O)CCCCN)cc2)cc1C(=O)N[C@@H](CCCNC(=N)N)C(=O)O`: 31%; `N=C(N)NCCC[C@H](NC(=O)c1sccc1NS(=O)(=O)c1ccc([N+](=O)[O-])cc1)C(=O)O` (stereo in doubt; 38) [listing 2 of 2 here]: 75%.
